Measurements from ChEMBL document CHEMBL5346953, “Dual Piperidine-Based Histamine H3 and Sigma-1 Receptor Ligands in the Treatment of Nociceptive and Neuropathic Pain” (J Med Chem, 2023).
Active and inactive are the calls of the source.

Assays:
[1] = Neurotoxicity against mouse assessed as impairment of motor coordination at 15 mg/kg,ip administration at 24 rpm by rotarod test; type: toxicity, organism-based; settings: in vivo
Summary of the method: (§1)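 Mice received 15 mg/kg i.p. or vehicle. Motor coordination was then measured as time on the rotarod, at 18 and 24 rpm, with a maximum of 60 s.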

Histamine H3 receptor [2] = target: T1, Histamine H3 receptor (Homo sapiens, UniProt Q9Y5N1); test: Inhibition of recombinant human histamine H3 receptor stably expressed in HEK293 cells assessed as increase in cAMP accumulation in presence of forskolin incubated for 30 mins by TR-FRET LANCE assay; type: functional, cell-based
T1 sequence (Q9Y5N1 whole entry): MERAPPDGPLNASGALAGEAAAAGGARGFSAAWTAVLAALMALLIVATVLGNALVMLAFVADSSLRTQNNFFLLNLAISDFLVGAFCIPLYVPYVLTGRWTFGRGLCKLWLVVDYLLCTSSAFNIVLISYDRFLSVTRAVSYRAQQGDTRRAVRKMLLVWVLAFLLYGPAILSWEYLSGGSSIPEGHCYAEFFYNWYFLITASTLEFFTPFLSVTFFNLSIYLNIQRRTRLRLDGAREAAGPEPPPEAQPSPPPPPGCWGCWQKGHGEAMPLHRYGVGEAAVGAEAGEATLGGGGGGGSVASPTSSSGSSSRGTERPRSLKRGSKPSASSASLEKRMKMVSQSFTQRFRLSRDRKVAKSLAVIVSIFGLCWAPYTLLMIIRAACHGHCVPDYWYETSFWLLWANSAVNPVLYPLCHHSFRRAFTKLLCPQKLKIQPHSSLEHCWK

[3] = Neurotoxicity against mouse assessed as impairment of motor coordination at 15 mg/kg,ip administration at 18 rpm by rotarod test; type: toxicity, organism-based; settings: in vivo; summary of the method: as §1
[4] = Neurotoxicity against mouse assessed as sedative effect at 15 mg/kg,ip observed after 30 mins of administration; type: toxicity, organism-based; settings: in vivo, 0.5 h
Summary of the method: (§2)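 Spontaneous locomotor activity was recorded in mice after i.p. dosing at 15 or 30 mg/kg, compared with vehicle, as a test of sedation. Analysis was one-way ANOVA. […]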

Histamine H3 receptor [5] = target: T1, Histamine H3 receptor; test: Displacement of [3H]Nalpha-methylhistamine from recombinant human histamine H3 receptor stably expressed in HEK293 cells assessed as inhibition constant by competitive binding based radioligand depletion assay; type: cell-based
Mus musculus [6] = test: Effect in loperamide-induced antinociception mouse assessed as increase in struggle response latency at ip administration; type: functional, organism-based
Mus musculus [7] = test: Antinociceptive activity in mouse assessed as effect on struggle response latency at 100 ug,ip administration; type: functional, organism-based; settings: dose 100.0 µg
Mus musculus [8] = test: Antinociceptive activity in loperamide-induced mouse assessed as increase in struggle response latency struggle response latency at 100 ug,ip administration in presence of PRE-084; type: functional, organism-based; settings: dose 100.0 µg
Mus musculus [9] = test: Antinociceptive activity in loperamide-induced mouse assessed as increase in struggle response latency struggle response latency at 100 ug,ip administration in presence of naloxone-methiodide; type: functional, organism-based; settings: dose 100.0 µg
Mus musculus [10] = test: Antinociceptive activity in mouse assessed as effect on struggle response latency at 25 ug,ip administration; type: functional, organism-based; settings: dose 25.0 µg
Mus musculus [11] = test: Antiallodynic activity against oxaliplatin-induced peripheral neuropathy mouse model assessed as increase in pain threshold baseline at early phase at 5 mg/kg,ip followed by oxaliplatin treatment measured after 3 hrs by von frey test; type: functional
Summary of the method: (§3)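 Mice with oxaliplatin-induced neuropathy were given the drug as a single dose at 5, 10 or 15 mg/kg. Tactile allodynia was measured by von Frey 3 h (early phase) and 7 days (late phase) after neuropathy induction. Thresholds are expressed relative to each group's pre-oxaliplatin baseline.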

Mus musculus [12] = test: Antiallodynic activity against oxaliplatin-induced peripheral neuropathy mouse model assessed as increase in pain threshold baseline at late phase at 10 mg/kg,ip followed by oxaliplatin treatment measured after 7 days by von frey test; type: functional; settings: time 7 day; summary of the method: as §3
Mus musculus [13] = test: Analgesic activity in CCI-induced neuropathic pain mouse model assessed as increase in contralateral paw withdrawal threshold at 10 mg/kg,ip administration measured after 90 mins by von frey test; type: functional, organism-based
Summary of the method: (§4)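 CCI mice tested 14 days after sciatic nerve injury. Groups received i.p. vehicle or drug at 5, 10 or 15 mg/kg. Baselines were taken before injection, with n = 7–8 per group. Read-outs were von Frey (ipsilateral and contralateral paw) at 30, 90 and 180 min, cold plate at 35, 95 and 185 min, and tail flick at 40, 100 and 190 min. Values are %MPE (mean ± SEM), analysed by one-way ANOVA with Bonferroni post hoc.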

Mus musculus [14] = test: Antiallodynic activity against oxaliplatin-induced peripheral neuropathy mouse model assessed as increase in pain threshold baseline at late phase at 5 mg/kg,ip administrated in presence of oxaliplatin measured after 7 days by von frey test; type: functional, organism-based; settings: time 7.0 day; summary of the method: as §3
[15] = Neurotoxicity against mouse assessed as reduction in spontaneous locomotor activity at 30 mg/kg,ip observed after 30 mins of administration; type: toxicity, organism-based; settings: in vivo, 0.5 h; summary of the method: as §2
Mus musculus [16] = test: Anti-hyperalgesic activity in CCI-induced neuropathic pain mouse model assessed as effect on thermal stimuli at 5 to 15 mg/kg,ip administration measured after 95 mins by cold plate test; type: functional, organism-based; settings: dose 5-15 mg/kg; summary of the method: as §4
Mus musculus [17] = test: Analgesic activity in CCI-induced neuropathic pain mouse model assessed as effect on thermal stimuli at 5 to 15 mg/kg,ip administration measured after 35 mins by cold plate test; type: functional, organism-based; settings: dose 5-15 mg/kg; summary of the method: as §4
Mus musculus [18] = test: Antinociceptive activity in Capsaicin-induced nociceptive mouse model assessed as reduction in paw licking at 10 to 30 mg/kg,ip administration followed by capsaicin treatment; type: functional, organism-based; settings: dose 10-30 mg/kg
Summary of the method: (§5)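 Capsaicin was injected intraplantarly into mice pretreated with 10, 15 or 30 mg/kg, with 1% Tween 80 as vehicle. Licking/biting time was scored for 5 min after injection, with 8–10 mice per group, as mean ± SEM. Analysis was one-way ANOVA with Dunnett's test. ED50 was estimated from the dose–response.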

Mus musculus [19] = test: Analgesic activity in CCI-induced neuropathic pain mouse model assessed as effect on tactile allodynia at 5 mg/kg,ip administration measured after 30 to 180 mins by von frey test; type: functional, organism-based; settings: time lower 30.0 min, time upper […]; summary of the method: as §4
Mus musculus [20] = test: Analgesic activity in CCI-induced neuropathic pain mouse model assessed as effect on thermal stimuli at 5 mg/kg,ip administration measured after 185 mins by cold plate test; type: functional, organism-based; summary of the method: as §4
Mus musculus [21] = test: Analgesic activity in CCI-induced neuropathic pain mouse model assessed as effect on withdrawal threshold at 15 mg/kg,ip administration measured after 30 mins by von frey test; type: functional, organism-based; summary of the method: as §4
Mus musculus [22] = test: Antiallodynic activity against oxaliplatin-induced peripheral neuropathy mouse model assessed as increase in pain threshold baseline at late phase at 15 mg/kg,ip followed by oxaliplatin treatment measured after 7 days by von frey test; type: functional; settings: time 7 day; summary of the method: as §3
[23] = Neurotoxicity against mouse assessed as reduction in spontaneous locomotor activity at 15 mg/kg,ip observed after 30 mins of administration; type: toxicity, organism-based; settings: in vivo, 0.5 h; summary of the method: as §2
Mus musculus [24] = test: Antiallodynic activity against oxaliplatin-induced peripheral neuropathy mouse model assessed as increase in pain threshold baseline at early phase at 15 mg/kg,ip followed by oxaliplatin treatment measured after 3 hrs by von frey test; type: functional; summary of the method: as §3
Mus musculus [25] = test: Analgesic activity in CCI-induced neuropathic pain mouse model assessed as increase in mechanical paw withdrawal threshold at 5 mg/kg,ip administration measured after 30 mins by von frey test; type: functional, organism-based; summary of the method: as §4
[26] = Neurotoxicity against mouse assessed as effect in spontaneous locomotor activity by measuring effective dose at ip administration observed after 30 mins; type: toxicity, organism-based; settings: in vivo, 0.5 h; summary of the method: as §2
Mus musculus [27] = test: Analgesic activity in CCI-induced neuropathic pain mouse model assessed as effect on spinal response at 10 mg/kg,ip administration measured after 190 mins by tail flick test; type: functional, organism-based; summary of the method: as §4
Mus musculus [28] = test: Analgesic activity in CCI-induced neuropathic pain mouse model assessed as effect on withdrawal threshold at 15 mg/kg,ip administration measured after 90 mins by von frey test; type: functional, organism-based; summary of the method: as §4
Mus musculus [29] = test: Analgesic activity in CCI-induced neuropathic pain mouse model assessed as effect on tactile allodynia at 10 mg/kg,ip administration measured after 30 to 180 mins by von frey test; type: functional, organism-based; settings: time lower 30.0 min, time upper […]; summary of the method: as §4
Mus musculus [30] = test: Analgesic activity in CCI-induced neuropathic pain mouse model assessed as effect on withdrawal threshold at 15 mg/kg,ip administration measured after 180 mins by von frey test; type: functional, organism-based; summary of the method: as §4
Mus musculus [31] = test: Analgesic activity in CCI-induced neuropathic pain mouse model assessed as effect on thermal stimuli at 10 mg/kg,ip administration measured after 185 mins by cold plate test; type: functional, organism-based; summary of the method: as §4
Mus musculus [32] = test: Analgesic activity in CCI-induced neuropathic pain mouse model assessed as effect on spinal response at 5 mg/kg,ip administration measured after 40 mins by tail flick test; type: functional, organism-based; summary of the method: as §4
Mus musculus [33] = test: Antiallodynic activity against oxaliplatin-induced peripheral neuropathy mouse model assessed as increase in pain threshold baseline at early phase at 10 mg/kg,ip followed by oxaliplatin treatment measured after 3 hrs by von frey test; type: functional; summary of the method: as §3
Mus musculus [34] = test: Antinociceptive activity in loperamide-induced mouse assessed as increase in struggle response latency struggle response latency at 25 ug,ip administration in presence of PRE-084; type: functional, organism-based; settings: dose 25.0 µg
Mus musculus [35] = test: Antinociceptive activity in loperamide-induced mouse assessed as increase in struggle response latency struggle response latency at 25 ug,ip administration in presence of naloxone-methiodide; type: functional, organism-based; settings: dose 25.0 µg
Mus musculus [36] = test: Analgesic activity in CCI-induced neuropathic pain mouse model assessed as increase in mechanical paw withdrawal threshold at 10 mg/kg,ip administration measured after 180 mins by von frey test; type: functional, organism-based; summary of the method: as §4
Mus musculus [37] = test: Analgesic activity in CCI-induced neuropathic pain mouse model assessed as effect on spinal response at 10 mg/kg,ip administration measured after 40 mins by tail flick test; type: functional, organism-based; summary of the method: as §4
Mus musculus [38] = test: Analgesic activity in CCI-induced neuropathic pain mouse model assessed as effect on spinal response at 10 mg/kg,ip administration measured after 100 mins by tail flick test; type: functional, organism-based; summary of the method: as §4
Mus musculus [39] = test: Analgesic activity in CCI-induced neuropathic pain mouse model assessed as increase in mechanical paw withdrawal threshold at 10 mg/kg,ip administration measured after 90 mins by von frey test; type: functional, organism-based; summary of the method: as §4
Mus musculus [40] = test: Antinociceptive activity in Capsaicin-induced nociceptive mouse model assessed as reduction in biting behavior at 10 to 30 mg/kg,ip administration followed by capsaicin treatment; type: functional, organism-based; settings: dose 10-30 mg/kg; summary of the method: as §5
Mus musculus [41] = test: Antiallodynic activity against oxaliplatin-induced peripheral neuropathy mouse model assessed as increase in pain threshold baseline at late phase at 5 mg/kg,ip followed by oxaliplatin treatment measured after 7 days by von frey test; type: functional; settings: time 7 day; summary of the method: as §3
Mus musculus [42] = test: Analgesic activity in CCI-induced neuropathic pain mouse model assessed as increase in mechanical paw withdrawal threshold at 10 mg/kg,ip administration measured after 30 mins by von frey test; type: functional, organism-based; summary of the method: as §4

With c1ccc(-c2ccc(OCCCN3CCCCCC3)cc2)cc1 the Activity [1] was “Toxic”, the IC50 (Histamine H3 receptor [2]) was 0.0834 µM and the Activity [3] was “Toxic”. The Activity [4] was “Toxic”.

Work on N#Cc1ccc(-c2ccc(OCCCN3CCCCC3)cc2)cc1 yielded a Ki (Histamine H3 receptor [5]) of 0.0062 µM.

In the case of Cc1cc(OCCN2CCOCC2)nn1-c1ccc2ccccc2c1, the Activity (Mus musculus [6]) is reported as “Dose-Dependent Effect”, the Activity (Mus musculus [7]) is reported as “inactive” and the Activity (Mus musculus [8]) is reported as “inactive”. For the same compound, the Activity (Mus musculus [9]) was “inactive”.

With N#Cc1ccc(-c2ccc(OCCCN3CCC(c4ccncc4)CC3)cc2)cc1 the Activity (Mus musculus [10]) was “inactive”, the Activity (Mus musculus [11]) was 63.5% and the Activity (Mus musculus [12]) was 67.6%. The Activity (Mus musculus [13]) was “Active”, the Activity (Mus musculus [14]) was “inactive” and the Activity [15] was “Toxic”. The Activity (Mus musculus [6]) was “Dose-Dependent Effect”, the Activity (Mus musculus [16]) was “Active” and the Activity (Mus musculus [17]) was “Active”. For the same compound, the Activity [1] was “Toxic”, the Activity (Mus musculus [18]) was “Active” and the Activity (Mus musculus [19]) was “inactive”. For the same compound, the Activity (Mus musculus [20]) was “Active”, the IC50 (Histamine H3 receptor [2]) was 0.215 µM and the Activity (Mus musculus [21]) was “inactive”. The Activity (Mus musculus [22]) was 69.3%, the Activity [23] was “Toxic” and the Activity [3] was “Toxic”. The Activity (Mus musculus [24]) was 66.6%, the Activity (Mus musculus [25]) was “Active” and the ED50 [26] was 21.97 mg/kg. The Activity (Mus musculus [27]) was “Active”, the Activity (Mus musculus [28]) was “Active” and the Activity (Mus musculus [29]) was “inactive”. The Activity (Mus musculus [30]) was “inactive”, the Activity (Mus musculus [31]) was “Active” and the Activity (Mus musculus [32]) was “Active”. For the same compound, the Activity (Mus musculus [33]) was 50.4%, the Activity (Mus musculus [34]) was “inactive” and the Activity (Mus musculus [35]) was “inactive”. For the same compound, the Activity (Mus musculus [36]) was “Active”, the Activity (Mus musculus [37]) was “Active” and the Activity (Mus musculus [38]) was “Active”. The Activity (Mus musculus [39]) was “Active”, the Activity (Mus musculus [40]) was “Active” and the Activity (Mus musculus [41]) was 77.7%. The Activity (Mus musculus [42]) was “Active”.
